Entries after “also recorded” stand apart in the source; their conditions may differ. Read-outs that look alike come from different tables or passages of the source.
What was measured:
SPEH2 [1] = assay: Phosphatase assay with AttoPhos, SPEH2; format: biochemical, Strongylocentrotus purpuratus; details: AttoPhos as substrate
SPEH1 = assay: Phosphatase assay with AttoPhos, SPEH1; format: biochemical, Strongylocentrotus purpuratus; details: AttoPhos as substrate
Recombinant CEEH1 [2] = details: read-out: Recombinant CEEH1 IC50; PHOME as substrate; ref Harris et al. (2008); cited from earlier work
SPEH2 [3] = assay: Radiometric epoxide hydrolase assay with t-DPPO, recombinant SPEH2; format: biochemical, Strongylocentrotus purpuratus; details: t-DPPO as substrate
Summary of the method: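 Recombinant enzyme with a C-terminal six-histidine tag, expressed in baculovirus-infected Trichoplusia ni High Five cells (0.1 MOI, 72 h at 28°C). […] The radiometric assay used tritium-labelled t-DPPO as substrate, with enzyme at 0.3 µg/mL, and was terminated at 10 min.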

Recombinant SPEH1 [4] = target: T1, Recombinant SPEH1 (Strongylocentrotus purpuratus, UniProt B2MWN2); format: biochemical
Recombinant human sEH = details: ref Morisseau et al. (2000), cited from earlier work
Recombinant CEEH1 [5] = details: ref Harris et al. (2008), cited from earlier work
Recombinant SPEH1 [6] = target: T1, Recombinant SPEH1; assay: Hydrolysis of EETs and EpOMEs analyzed by LC-MS/MS, recombinant SPEH1; format: biochemical; details: natural substrates, adjusted for estimated purity
Recombinant CEEH1 [7] = details: natural substrates, ref Harris et al. (2008); cited from earlier work
Recombinant SPEH1 [8] = target: T1, Recombinant SPEH1; assay: Inhibition of recombinant SPEH1, [3H] t-DPPO as substrate; format: biochemical; details: read-out: Recombinant SPEH1 IC50
Recombinant SPEH1 [9] = target: T1, Recombinant SPEH1; assay: Fluorescent IC50 assay with PHOME as substrate, recombinant SPEH1; format: biochemical
[10] = t-DPPO as substrate, recombinant SPEH1
[11] = t-DPPO as substrate, recombinant human sEH
[12] = t-DPPO as substrate, recombinant CEEH1

O=P(O)(O)Oc1ccc2nc(-c3nc4ccccc4s3)sc2c1 [AttoPhos]
Phosphatase activity of SPEH2 with AttoPhos (SPEH2 [1]): did not display phosphatase activity
Phosphatase activity of SPEH1 with AttoPhos (SPEH1): did not display phosphatase activity

O=C(NC1CCCCC1)NC12CC3CC(CC(C3)C1)C2 [ACU, N-adamantyl-N′-cyclohexylurea]
IC50 (Recombinant CEEH1 [2]): 2500 ± 120 nM

c1ccc(CC2OC2c2ccccc2)cc1 (stereo not drawn) [t-DPPO]
EH activity of SPEH2 with t-DPPO (SPEH2 [3]): not active; also recorded: did not display activity
Km (Recombinant SPEH1 [4]; [10]): 35 ± 1.2 µM
kcat (Recombinant SPEH1 [4]; [10]): 44 ± 0.71 s⁻¹
Specific activity (Recombinant SPEH1 [4]; t-DPPO as substrate, recombinant SPEH1, adjusted for estimated purity): 3100 ± 270 nmol/min/mg
kcat/Km ratio (Recombinant SPEH1 [4]; t-DPPO, SPEH1, unit not given): 1.3
Km (Recombinant human sEH; [11]): 6.2 ± 0.6 µM
Specific activity (Recombinant human sEH; [11]): 4500 ± 200 nmol/min/mg
kcat (Recombinant human sEH; [11]): 4.3 ± 0.3 s⁻¹
kcat/Km ratio (Recombinant human sEH; t-DPPO, human enzyme, unit not given): 0.7
Km (Recombinant CEEH1 [5]; [12]): 160 ± 21 µM
Specific activity (Recombinant CEEH1 [5]; [12]): 3000 ± 230 nmol/min/mg
kcat (Recombinant CEEH1 [5]; [12]): 12 ± 0.5 s⁻¹
kcat/Km ratio (Recombinant CEEH1 [5]; t-DPPO, nematode enzyme, unit not given): 0.07

CCCCC/C=C\C[C@H]1O[C@H]1C/C=C\C/C=C\CCCC(=O)O [11,12-EET]
Specific activity (Recombinant SPEH1 [6]): 490 ± 140 nmol/min/mg
Specific activity (Recombinant CEEH1 [7]): 205 ± 15.3 nmol/min/mg

CCCCC/C=C\C/C=C\CC1OC1C/C=C\CCCC(=O)O (stereo not drawn) [8,9-EET]
Specific activity (Recombinant SPEH1 [6]): 33 ± 7.2 nmol/min/mg
Specific activity (Recombinant CEEH1 [7]): 45.2 ± 1.00 nmol/min/mg

CCNC(=O)NC1CCCCC1 [CEU, N-cyclohexyl-N′-ethylurea]
IC50 (Recombinant CEEH1 [2]): > 50000 nM
IC50 (Recombinant SPEH1 [8]): > 50000 nM

CCCCCCCCCCCCNC(=O)NC1CCCCC1 [CDU, N-cyclohexyl-N′-dodecylurea]
IC50 (Recombinant CEEH1 [2]): 160 ± 23 nM

O=C(O)CCCCCCCCCCCNC(=O)NC12CC3CC(CC(C3)C1)C2 [AUDA, 12-(3-adamantane-1-yl-ureido)-dodecanoic acid]
IC50 (Recombinant CEEH1 [2]): 27 ± 0.29 nM
IC50 (Recombinant SPEH1 [9]): 160 ± 13 nM

CCCCCC=CCC1OC1CCCCCCCC(=O)O (stereo not drawn) [9,10-EpOME, 9,10-epoxy-12-octadecenoate]
Specific activity (Recombinant SPEH1 [6]): 4800 ± 210 nmol/min/mg
Specific activity (Recombinant CEEH1 [7]): 137 ± 1.77 nmol/min/mg

CCCCCC1OC1C/C=C\C/C=C\C/C=C\CCCC(=O)O (stereo not drawn) [14,15-EET]
Specific activity (Recombinant SPEH1 [6]): 330 ± 64 nmol/min/mg
Specific activity (Recombinant CEEH1 [7]): 615 ± 10.8 nmol/min/mg

O=C(NC1CCCCC1)NC1CCCCC1 [DCU, N,N′-dicyclohexylurea]
IC50 (Recombinant CEEH1 [2]): 41000 nM

— article PMC2858585 (DNA and cell biology, 2008)
